Screening data (PubChem)
Shown are actives, neighbours in structure and some others; about 5.9% of the full set was active somewhere.
IDH1 R132H inh: inhibitors of human IDH1 R132H; O75874; IDH1 R132H reductase, diaphorase/resazurin fluorescence, 60 min; inhibition, % at 10 µM; hit rate 0.18% among 70,000; in the data active means inhibition above about 34%; inconclusive means no clear call, values can overlap the other calls; inactive means below about 11%;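 further: 0% = DMSO and 100% = no enzyme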
T cruzi growth-1: T. cruzi proliferation inhibition; AID 624255; T. cruzi beta-gal in NIH3T3, GalScreen luminescence, 90 h; inhibition, % at 8.34 µM; hit rate 5.9% among 77,000;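 active means mean inhibition above about 93%, with at least 55% of replicates each passing it, limit read from the data, passing the limit was not always enough; inconclusive means only one of those two conditions holds; inactive means neither condition holds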
Pf Dd2 growth: blocks growth of Plasmodium falciparum Dd2 parasites; P. falciparum Dd2 growth, SYBR Green, 72 h; hits give low values; activity change, % at 10 µM; hit rate 2.3% among 94,000; AID 1159554; in the data active means activity change below about -80%; inconclusive means no clear call, values can overlap the other calls
GASC1 inh: blocks human GASC-1 (KDM4C) demethylase activity; Q9H3R0; hit rate 0.15% among 96,000; inhibition, % at 12.5 µM; GST-KDM4C 2-372, H3K9me3 peptide, LANCE TR-FRET;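 active means mean replicate inhibition above about 25%, with at least 55% of replicates also reaching it, limit read from the data, passing the limit was not always enough; inconclusive means only one of those two conditions met; inactive means neither condition met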
Target sequence (Q9H3R0 2-372 limits assumed): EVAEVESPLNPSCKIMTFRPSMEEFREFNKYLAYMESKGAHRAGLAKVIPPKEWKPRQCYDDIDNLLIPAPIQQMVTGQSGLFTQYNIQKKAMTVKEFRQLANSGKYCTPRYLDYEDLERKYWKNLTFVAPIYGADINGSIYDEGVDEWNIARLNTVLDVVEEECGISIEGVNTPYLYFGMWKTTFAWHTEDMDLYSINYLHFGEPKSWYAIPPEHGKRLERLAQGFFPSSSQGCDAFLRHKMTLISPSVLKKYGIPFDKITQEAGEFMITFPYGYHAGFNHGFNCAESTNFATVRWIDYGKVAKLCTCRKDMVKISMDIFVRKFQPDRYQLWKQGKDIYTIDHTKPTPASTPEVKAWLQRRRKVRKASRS
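System – N-terminal GST-fused human GASC-1 (KDM4C) fragment, residues 2-372 · Input – enzyme final amount 10 nM · Technique – LANCE TR-FRET, Eu antibody, ULight-streptavidin, EDTA, ex 340 nm, em 618/671 nm · Medium – HEPES buffer, pH 7.5, plus ascorbate · Incubation – enzyme reaction 30 min, then detection 60 min, both room temperature · Reagent – H3K9me3 peptide with Fe(II)/2OG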
T cruzi growth-2: Trypanosoma cruzi proliferation inhibition; shares compounds with T cruzi growth-1; inhibition, % at 8.35 µM; T. cruzi beta-gal in NIH3T3, GalScreen luminescence, 90 h; hit rate 72% among 5,600;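 active means mean replicate inhibition above about 95% and at least 55% of replicates individually reaching it, limit read from the data; inconclusive means only one of the two criteria is met; inactive means neither criterion is met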
T cruzi growth-3: inhibitors of T. cruzi proliferation. hit rate 21% among 5,600. T. cruzi beta-gal in NIH3T3, GalScreen luminescence, 90 h. inhibition, % at 2.09 µM. shares compounds with T cruzi growth-1;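 active means mean inhibition above about 95%, with at least 55% of replicates also reaching it, limit read from the data; inconclusive means meets just one of the two conditions; inactive means meets neither condition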;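 further: plate controls were neutral control median for no effect and positive control median for full effect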
NIH3T3 tox: NIH/3T3 (mouse) viability loss | hit rate 14% among 5,600 | NIH/3T3 viability, CellTiter-Glo ATP luminescence, 90 h | cytotoxicity (signal decrease), % at 8.35 µM | shares compounds with T cruzi growth-1;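 active means mean signal decrease across replicates above about 35% based on untreated-well scatter, with enough replicates individually passing, limit read from the data; inconclusive means no rule stated though some were filed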;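 further: 0% = median of neutral control wells and 100% = median of positive control wells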
NIH3T3 tox 2: kills mouse NIH/3T3 fibroblasts; shares compounds with T cruzi growth-1; inhibition, % at 24.9 µM; hit rate 56% among 5,600; NIH/3T3 viability, CellTiter-Glo ATP luminescence, 90 h; AID 651744;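 active means mean loss of cell viability signal at or above a set limit, and enough replicates individually reaching it; inconclusive means meets only the mean limit or only the replicate share; inactive means meets neither condition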;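 further: 0% = median of neutral control wells and 100% = median of positive control wells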
Starred values were filed as active, the others as inactive; ? = inconclusive; nt = no result given; + = active, no number; ! = a repeat was not active.

SMILES	IDH1 R132H inh	T cruzi growth-1	Pf Dd2 growth	GASC1 inh	T cruzi growth-2	T cruzi growth-3	NIH3T3 tox	NIH3T3 tox 2
C[C@H]1CN([C@@H](C)CO)C(=O)c2ccccc2-c2ccccc2CO[C@H]1CN(C)Cc1ccc(O)cc1	0	14	5	0	nt	nt	nt	nt
CC(C)CC#Cc1ccc2c(c1)O[C@@H](CN(C)C(=O)c1ccncc1)[C@@H](C)CN([C@@H](C)CO)S2(=O)=O	0	107*	-3	1	?	71	3	62*
C[C@H](CO)N1C[C@H](C)[C@@H](CN(C)C)Oc2cc(-c3ccncc3)ccc2S1(=O)=O	1	106*	-3	-1	89	24	13	?
COc1ccc(S(=O)(=O)N2CCCCN3[C@H](C2)[C@H](c2ccc(C#CC4CC4)cc2)[C@@H]3CO)cc1	nt	124*	16	0	106*	73	15	-11
C[C@@H]1CN([C@H](C)CO)S(=O)(=O)c2ccc(/C=C/c3ccccc3)cc2O[C@@H]1CN(C)C(=O)Nc1cccc(F)c1	-3	124*	-66	-2	101*	108*	22	30
O=C(c1cccc(F)c1)N1CCCCN2[C@@H](CO)[C@H](c3ccc(-c4ccccc4)cc3)[C@@H]2C1	nt	103*	-11	-1	105*	53	24	91*
C[C@@H]1CN([C@H](C)CO)C(=O)Cc2cc(NC(=O)Cc3cn(C)c4ccccc34)ccc2O[C@H]1CN(C)Cc1ccc(C(=O)Nc2ccccc2N)cc1	-1	?	-16	-1	91	37	5	15
CC(C)(C(=O)Oc1ccccc1)S(=O)(=O)c1ccc(C(F)(F)F)cn1	-1	nt	nt	nt	nt	nt	nt	nt
Cc1ccc(Nc2nc(Oc3ccc(=O)[nH]n3)nc(N3CCOCC3)n2)cc1	0	nt	nt	nt	nt	nt	nt	nt
COc1cccc(-c2ccc([C@H]3[C@H]4CN(CC5CCOCC5)CCCCN4[C@H]3CO)cc2)c1	nt	104*	-15	nt	74	23	3	58*
C[C@H](CO)N1C[C@H](C)[C@H](CN(C)Cc2ccc3c(c2)OCO3)Oc2ccc(NC(=O)Nc3cccc4ccccc34)cc2C1=O	0	105*	6	-1	?	104*	32	67*
CN(C)C(=O)c1cccc(-c2ccc([C@@H]3[C@@H](CO)N4CCCCN(C(=O)C5CCC5)C[C@@H]34)cc2)c1	nt	44	4	-1	nt	nt	nt	nt
COc1ccccc1NC(=O)N1CCCCN2[C@H](CO)[C@H](c3ccc(C#Cc4ccccc4)cc3)[C@@H]2C1	nt	78	?	-2	nt	nt	nt	nt
CN(C)C(=O)[C@@H]1[C@@H](CO)[C@@H]2Cn3c(ccc(-c4ccccc4)c3=O)[C@H]1N2C(=O)C1CCC1	nt	+	nt	19	55	-19	-14	7
C[C@@H]1CN([C@H](C)CO)S(=O)(=O)c2ccc(C#CC3CCCC3)cc2O[C@H]1CN(C)C(=O)Cc1ccncc1	nt	120*	-69	-3	101*	62	-4	99*
O=C(Nc1ccccc1)N1CCCCN2[C@@H](CO)[C@H](c3ccc(C#Cc4ccccc4)cc3)[C@@H]2C1	nt	68	-74	-1	nt	nt	nt	nt
C[C@@H]1CN([C@@H](C)CO)S(=O)(=O)c2ccc(C#CC3CCCC3)cc2O[C@H]1CN(C)C(=O)c1cccc(F)c1	nt	120*	?	-2	91	100*	41*	106*
CC(C)NC(=O)N1CCCCN2[C@H](C1)[C@H](c1ccc(C#Cc3ccccc3)cc1)[C@@H]2CO	nt	82	13	-1	nt	nt	nt	nt
O=C(CCCCCC(=O)N/N=C/c1cc(O)ccc1[N+](=O)[O-])NO	0	nt	nt	nt	nt	nt	nt	nt
C[C@@H]1CCCCO[C@H](CN(C)Cc2ccc(C(F)(F)F)cc2)[C@@H](C)CN([C@H](C)CO)C(=O)c2cc(NC(=O)Nc3ccccc3)ccc2O1	-1	96*	48	0	98*	111*	25	20
